# Data as given in ChEMBL document CHEMBL1122426, “Radioiodine-labeled N,N-dimethyl-N'-(2-hydroxy-3-alkyl-5-iodobenzyl)-1,3-propanediamines for brain perfusion imaging” (J Med Chem, 1983).
# Experiments:
# Rattus norvegicus [1] = assay: Biodistribution of I-125 labeled compound in rat blood, 1 hr after intravenous injection. value expressed in average % dose per organ; value may range from 1.13 to 1.60; type: ADME, organism-based; conditions: in vivo
# Rattus norvegicus [2] = assay: Biodistribution of I-125 labeled compound in rat blood, 2 min after intravenous injection. value expressed in average % dose per organ; value may range from 4.84 to 5.25; type: ADME, organism-based; conditions: in vivo
# Rattus norvegicus [3] = assay: Biodistribution of I-125 labeled compound in rat brain to blood ratio, 2 m in after intravenous injection. value expressed in % dose per gram ratio; type: ADME, organism-based
# In short: (§1)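 Rats given I-125 diamine iv; tissue activity at 2 min or 1 h compared with diluted injected-dose aliquots. % dose per gram approximated as % dose per organ divided by mean organ weight (brain 1.65 g; blood 18 g). Ratio taken from the per-gram values.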
# Rattus norvegicus [4] = assay: Biodistribution of I-125 labeled compound in rat heart, 2 min after intravenous injection. value expressed in average % dose per organ; value may range from 1.95 to 2.54; type: ADME, organism-based; conditions: in vivo
# Rattus norvegicus [5] = assay: Biodistribution of I-125 labeled compound in rat liver, 1 hr after intravenous injection. value expressed in average % dose per organ; value may range from 8.10 to 10.6; type: ADME, organism-based; conditions: in vivo
# Rattus norvegicus [6] = assay: Biodistribution of I-125 labeled compound in rat brain, 1 hr after intravenous injection. value expressed in average % dose per organ; value may range from 1.39 to 1.47; type: ADME, organism-based; conditions: in vivo
# Rattus norvegicus [7] = assay: Biodistribution of I-125 labeled compound in rat liver, 2 min after intravenous injection. value expressed in average % dose per organ; value may range from 8.10 to 8.95; type: ADME, organism-based; conditions: in vivo
# Rattus norvegicus [8] = assay: Biodistribution of I-125 labeled compound in rat thyroid, 1 hr after intravenous injection. value expressed in average % dose per organ; value may range from 0.18 to 0.25; type: ADME, organism-based, Thyroid gland; conditions: in vivo
# Rattus norvegicus [9] = assay: Biodistribution of I-125 labeled compound in rat thyroid, 2 min after intravenous injection. value expressed in average % dose per organ; value may range from 0.13 to 0.20; type: ADME, organism-based, Thyroid gland; conditions: in vivo
# Rattus norvegicus [10] = assay: Biodistribution of I-125 labeled compound in rat brain, 2 min after intravenous injection. value expressed in average % dose per organ; value may range from 1.28 to 1.56; type: ADME, organism-based; conditions: in vivo
# Rattus norvegicus [11] = assay: Biodistribution of I-125 labeled compound in rat heart, 1 hr after intravenous injection. value expressed in average % dose per organ; value may range from 1.54 to 1.76; type: ADME, organism-based; conditions: in vivo
# Rattus norvegicus [12] = species: Rattus norvegicus; assay: Distribution coefficient at pH 7.0 in rat; type: ADME, organism-based
# In short: (§2)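 Octanol/buffer partition: I-125 labeled diamine mixed with 3 g each of 1-octanol and 0.1 M phosphate buffer at pH 7.0 or 7.4, vortexed 3× 1 min, centrifuged 5 min. Two 0.5 g samples of each layer counted. Value is cpm/g octanol over cpm/g buffer, usually repeated three times.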
# Rattus norvegicus [13] = species: Rattus norvegicus; assay: Distribution coefficient at pH 7.4 in rat; type: ADME, organism-based; in short: as §2
# Rattus norvegicus [14] = assay: Biodistribution of I-125 labeled compound in rat muscle, 2 min after intravenous injection. value expressed in average % dose per organ; value may range from 7.52 to 9.77; type: ADME, organism-based, Muscle tissue; conditions: in vivo
# [15] = The protein binding ability of compound was expressed in Percent free; type: ADME; conditions: read-out: % free
# In short: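 Binding to pooled human serum was measured by equilibrium dialysis. 0.4 mL serum and 0.4 mL 0.15 M phosphate buffer, pH 7.4, were separated by a membrane, and 0.025 μCi radiolabeled diamine was added on the buffer side. Cells were rotated at 37 °C for 18 h, and aliquots from both sides were weighed and counted. % free = buffer/serum radioactivity concentration ratio × 100. The membrane was also counted.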
# Rattus norvegicus [16] = assay: Biodistribution of I-125 labeled compound in rat lungs, 1 hr after intravenous injection. value expressed in average % dose per organ; value may range from 14.0 to 17.9; type: ADME, organism-based, Lung; conditions: in vivo
# Rattus norvegicus [17] = assay: Biodistribution of I-125 labeled compound in rat muscle, 1 hr after intravenous injection. value expressed in average % dose per organ; value may range from 11.9 to 16.0; type: ADME, organism-based, Muscle tissue; conditions: in vivo
# Rattus norvegicus [18] = assay: Biodistribution of I-125 labeled compound in rat lungs, 2 min after intravenous injection. value expressed in average % dose per organ; value may range from 36.9 to 42.9; type: ADME, organism-based, Lung; conditions: in vivo
# Rattus norvegicus [19] = assay: Biodistribution of I-125 labeled compound in rat brain to blood ratio, 1 hr after intravenous injection. value expressed in % dose per gram ratio; type: ADME, organism-based; in short: as §1
compound,measurement,setting,value
CCC(C)c1cc(I)cc(CNCCCN(C)C)c1O (centres undefined),Average dose per organ,Rattus norvegicus [1],1.33%
same,Average dose per organ,Rattus norvegicus [2],5.05%
same,Ratio,Rattus norvegicus [3],2.96%
same,Average dose per organ,Rattus norvegicus [4],2.15%
same,Average dose per organ,Rattus norvegicus [5],9.74%
same,Average dose per organ,Rattus norvegicus [6],1.43%
same,Average dose per organ,Rattus norvegicus [7],8.65%
same,Average dose per organ,Rattus norvegicus [8],0.22%
same,Average dose per organ,Rattus norvegicus [9],0.16%
same,Average dose per organ,Rattus norvegicus [10],1.39%
same,Average dose per organ,Rattus norvegicus [11],1.68%
same,Distribution coefficient,Rattus norvegicus [12],77.4
same,Distribution coefficient,Rattus norvegicus [13],389
same,Average dose per organ,Rattus norvegicus [14],8.38%
same,fraction unbound,[15],0.0762
same,Average dose per organ,Rattus norvegicus [16],15.8%
same,Average dose per organ,Rattus norvegicus [17],13.3%
same,Average dose per organ,Rattus norvegicus [18],39.8%
same,Ratio,Rattus norvegicus [19],11.5%
